The text below walks through data of ChEMBL document CHEMBL4814000, “Discovery of β-carboline-(phenylsulfonyl)furoxan hybrids as potential anti-breast cancer agents” (Bioorg Med Chem Lett, 2021).

The structures appear in SMILES notation. The source made the active and inactive calls. The calls are words filed in the database; no cut-off is given here. Bounds are passed on as bounds.

The test system of one assay is MCF7. The assay is described as follows: Antiproliferative activity against human MCF7 cells assessed as reduction in cell viability incubated for 72 hrs by CCK-8 assay. In kind it is functional, cell-based. The settings on record: MCF7, 72 h. Put shortly: (§1)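 CCK-8 viability assay on MCF-7 or MDA-MB-231 cells after 72 h compound exposure; IC50 taken as half inhibitory concentration, reported as mean ± SD of three independent experiments.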
Background: Tetrazolium assays rely on reduction of a dye to a coloured formazan, in cell work by metabolically active cells.

For the next assay, the system named is MDA-MB-231. The assay is described as follows: Antiproliferative activity against human MDA-MB-231 cells assessed as reduction in cell viability incubated for 72 hrs by CCK-8 assay. In kind it is functional, cell-based. The note with it: MDA-MB-231, 72 h. The essentials: as §1
Assay [1] is described as follows: Nitric oxide releasing activity assessed as amount of NO release measured up to 24 hrs by Griess assay. The settings on record: time hrs <=24. The assay is classed as functional. Put shortly: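 Griess assay measuring NO released by compounds in vitro over time; values are averages of three independent experiments.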
(In general: Nitrite, measured by Griess reagent, commonly stands in for NO production.)

By IC50 is commonly meant the point on the concentration scale where inhibition reaches its midpoint. `Cc1nc(C(=O)OCC#CCOc2no[n+]([O-])c2S(=O)(=O)c2ccccc2)cc2c1[nH]c1ccccc12`: the half-inhibitory concentration (IC50) worked out at 8.86 µM in the assay on MCF7 and 6.91 µM with MDA-MB-231.

Turning to `Cc1nc(C(=O)OCCOCCOc2no[n+]([O-])c2S(=O)(=O)c2ccccc2)cc2c1[nH]c1ccccc12`, the half-inhibitory concentration (IC50) with MCF7 came to 5.89 µM; in the assay on MDA-MB-231, 7.67 µM.

In the case of `COc1ccc(-c2nc(C(=O)OCCOc3no[n+]([O-])c3S(=O)(=O)c3ccccc3)cc3c2[nH]c2ccccc23)cc1`, the figures for the half-maximal inhibitory concentration (IC50) in the assay with MCF7 and with MDA-MB-231 were 4.8 µM and 3.59 µM, respectively. Moreover, in assay [1], the result was Active.

Take `COc1ccc(-c2nc(C(=O)OCC#CCOc3no[n+]([O-])c3S(=O)(=O)c3ccccc3)cc3c2[nH]c2ccccc23)cc1`: the results for the half-maximal inhibitory concentration (IC50) with MCF7 and in the assay with MDA-MB-231 were 2.35 µM and 1.16 µM, respectively.

Take `Cc1nc(C(=O)OCCCOc2no[n+]([O-])c2S(=O)(=O)c2ccccc2)cc2c1[nH]c1ccccc12`: the half-maximal inhibitory concentration (IC50) with MCF7 came out at 4.88 µM; with MDA-MB-231 it was 2.24 µM.

Regarding `CC(CNC(=O)c1cc2c(cn1)[nH]c1ccccc12)Oc1no[n+]([O-])c1S(=O)(=O)c1ccccc1` (centres undefined), the IC50 in the assay on MCF7 came out at 6.94 µM; in the assay on MDA-MB-231 it was 5.97 µM.

Regarding `COc1ccc(-c2nc(C(=O)OCCCCCCOc3no[n+]([O-])c3S(=O)(=O)c3ccccc3)cc3c2[nH]c2ccccc23)cc1`, the IC50 with MCF7 came out at 5.36 µM; with MDA-MB-231, 2.98 µM. The result in assay [1] was Active.

For `Cc1nc(C(=O)OCCOc2no[n+]([O-])c2S(=O)(=O)c2ccccc2)cc2c1[nH]c1ccccc12`, the results for the IC50 with MCF7 and in the assay on MDA-MB-231 were 4.58 µM and 7.46 µM, respectively.

Regarding `Cc1nc(C(=O)OCCCCOc2no[n+]([O-])c2S(=O)(=O)c2ccccc2)cc2c1[nH]c1ccccc12`, the IC50 came to 4.28 µM in the assay with MCF7 and 4.54 µM in the assay on MDA-MB-231.

For the compound `Cc1nc(C(=O)NCCCOc2no[n+]([O-])c2S(=O)(=O)c2ccccc2)cc2c1[nH]c1ccccc12`, the IC50 was determined as 2.97 µM in the assay on MCF7 and 1.62 µM in the assay with MDA-MB-231.

Regarding `O=C(OCCCOc1no[n+]([O-])c1S(=O)(=O)c1ccccc1)c1cc2c(cn1)[nH]c1ccccc12`, the IC50 in the assay with MCF7 was 4.64 µM; in the assay on MDA-MB-231, 7.96 µM.

Turning to `O=C(c1cc2c(cn1)[nH]c1ccccc12)N1CCN(CCOc2no[n+]([O-])c2S(=O)(=O)c2ccccc2)CC1`, the concentration for half-maximal inhibition (IC50) with MCF7 turned out to be 8.28 µM; in the assay on MDA-MB-231, 6.83 µM.

On to `O=C(NCCOc1no[n+]([O-])c1S(=O)(=O)c1ccccc1)c1cc2c(cn1)[nH]c1ccccc12`, for which the figures for the IC50 in the assay on MCF7 and in the assay with MDA-MB-231 were 7.53 µM and 6.75 µM, respectively.

For `Cc1nc(C(=O)OCCCCCCOc2no[n+]([O-])c2S(=O)(=O)c2ccccc2)cc2c1[nH]c1ccccc12`, the IC50 in the assay on MCF7 came out at 6.85 µM; in the assay with MDA-MB-231, 5.75 µM.

As for `COc1ccc(-c2nc(C(=O)NCCOc3no[n+]([O-])c3S(=O)(=O)c3ccccc3)cc3c2[nH]c2ccccc23)cc1`, the IC50 in the assay with MCF7 was found to be 1.45 µM; in the assay on MDA-MB-231, 0.87 µM. For the same compound, the result in assay [1] was Active.

Regarding `COc1ccc(-c2nc(C(=O)OCCCCOc3no[n+]([O-])c3S(=O)(=O)c3ccccc3)cc3c2[nH]c2ccccc23)cc1`, the figures for the IC50 in the assay on MCF7 and in the assay with MDA-MB-231 were 2.92 µM and 4.26 µM, respectively.

Regarding `Cc1nc(C(=O)NCC(C)Oc2no[n+]([O-])c2S(=O)(=O)c2ccccc2)cc2c1[nH]c1ccccc12` (centres undefined), the 50% inhibitory concentration (IC50) turned out to be 3.8 µM with MCF7 and 2.2 µM in the assay with MDA-MB-231.

On to `O=C(OCC#CCOc1no[n+]([O-])c1S(=O)(=O)c1ccccc1)c1cc2c(cn1)[nH]c1ccccc12`, for which the concentration for half-maximal inhibition (IC50) in the assay with MCF7 was 5.27 µM; in the assay on MDA-MB-231, 5.89 µM.

As for `O=C(O)c1cc2c(cn1)[nH]c1ccccc12`, the concentration for half-maximal inhibition (IC50) in the assay on MCF7 and in the assay with MDA-MB-231 was above 30 µM throughout.

Turning to `COc1cccc2c1C(=O)c1c(O)c3c(c(O)c1C2=O)C[C@@](O)(C(=O)CO)C[C@@H]3O[C@H]1C[C@H](N)[C@H](O)[C@H](C)O1` [DOXORUBICIN], the half-maximal inhibitory concentration (IC50) in the assay with MDA-MB-231 stood at 2.86 µM.

`COc1ccc(-c2nc(C(=O)N3CCN(CCOc4no[n+]([O-])c4S(=O)(=O)c4ccccc4)CC3)cc3c2[nH]c2ccccc23)cc1`: the half-maximal inhibitory concentration (IC50) in the assay with MCF7 was 1.33 µM; in the assay on MDA-MB-231 it was 0.92 µM. Moreover, in assay [1], the result was Active.

On to `O=C(OCCCCCCOc1no[n+]([O-])c1S(=O)(=O)c1ccccc1)c1cc2c(cn1)[nH]c1ccccc12`, for which the half-inhibitory concentration (IC50) in the assay with MCF7 was 13.7 µM; with MDA-MB-231 it was 8.87 µM.

Take `COc1ccc(-c2nc(C(=O)NCC(C)Oc3no[n+]([O-])c3S(=O)(=O)c3ccccc3)cc3c2[nH]c2ccccc23)cc1` (centres undefined): the figures for the IC50 with MCF7 and with MDA-MB-231 were 1.56 µM and 2.27 µM, respectively. Further, the outcome in assay [1] was Active.

In the case of `O=C(OCCOc1no[n+]([O-])c1S(=O)(=O)c1ccccc1)c1cc2c(cn1)[nH]c1ccccc12`, the IC50 in the assay with MCF7 is 11.5 µM; in the assay on MDA-MB-231 it was 9.56 µM.

Turning to `Cc1nc(C(=O)O)cc2c1[nH]c1ccccc12` [HARMAN-3-CARBOXYLIC ACID], the half-inhibitory concentration (IC50) in the assay on MCF7 was 19.2 µM; with MDA-MB-231, 22.6 µM.

Consider `Cc1nc(C(=O)NCCOc2no[n+]([O-])c2S(=O)(=O)c2ccccc2)cc2c1[nH]c1ccccc12`, for which the IC50 in the assay on MCF7 worked out at 4.96 µM; in the assay with MDA-MB-231, 3.84 µM.

As for `O=C(NCCCOc1no[n+]([O-])c1S(=O)(=O)c1ccccc1)c1cc2c(cn1)[nH]c1ccccc12`, the 50% inhibitory concentration (IC50) is 4.64 µM in the assay with MCF7 and 7.5 µM in the assay on MDA-MB-231.

Consider `COc1ccc(-c2nc(C(=O)OCCOCCOc3no[n+]([O-])c3S(=O)(=O)c3ccccc3)cc3c2[nH]c2ccccc23)cc1`, for which the IC50 with MCF7 turned out to be 3.92 µM; in the assay with MDA-MB-231 it was 2.53 µM.

For `COc1ccc(-c2nc(C(=O)OCCCOc3no[n+]([O-])c3S(=O)(=O)c3ccccc3)cc3c2[nH]c2ccccc23)cc1`, the half-maximal inhibitory concentration (IC50) was 3.49 µM in the assay with MCF7 and 2.86 µM in the assay with MDA-MB-231.

Regarding `COc1ccc(-c2nc(C(=O)O)cc3c2[nH]c2ccccc23)cc1`, the values for the IC50 with MCF7 and with MDA-MB-231 were 14.3 µM and 12.6 µM, respectively.

On to `O=C(OCCOCCOc1no[n+]([O-])c1S(=O)(=O)c1ccccc1)c1cc2c(cn1)[nH]c1ccccc12`, for which the IC50 was 19 µM in the assay on MCF7 and 15.8 µM in the assay with MDA-MB-231.

`O=S(=O)(c1ccccc1)c1no[n+]([O-])c1S(=O)(=O)c1ccccc1`: the results for the IC50 in the assay with MCF7 and in the assay with MDA-MB-231 were 3.92 µM and 4.84 µM, respectively.

For `COc1ccc2c(c1)[nH]c1c(C)nccc12` [HARMINE], the 50% inhibitory concentration (IC50) with MCF7 is 16.9 µM; in the assay on MDA-MB-231 it was 21.9 µM.

With `Cc1nc(C(=O)N2CCN(CCOc3no[n+]([O-])c3S(=O)(=O)c3ccccc3)CC2)cc2c1[nH]c1ccccc12`, the IC50 with MCF7 is 3.29 µM; with MDA-MB-231, 3.47 µM.

Consider `O=C(OCCCCOc1no[n+]([O-])c1S(=O)(=O)c1ccccc1)c1cc2c(cn1)[nH]c1ccccc12`, for which the values for the IC50 in the assay with MCF7 and with MDA-MB-231 were 9.57 µM and 12.5 µM, respectively.
